Measured values published in ChEMBL document CHEMBL1140655, “Design and synthesis of hepatoselective, pyrrole-based HMG-CoA reductase inhibitors” (Bioorg Med Chem Lett, 2007).
Active and inactive are the calls of the source. No cut-off for these calls is given here.

What was measured:
[1] = biological target: T1, 3-hydroxy-3-methylglutaryl-coenzyme A reductase (Homo sapiens, UniProt P04035); assay: Inhibition of HMG-CoA reductase
T1 sequence (P04035 whole entry): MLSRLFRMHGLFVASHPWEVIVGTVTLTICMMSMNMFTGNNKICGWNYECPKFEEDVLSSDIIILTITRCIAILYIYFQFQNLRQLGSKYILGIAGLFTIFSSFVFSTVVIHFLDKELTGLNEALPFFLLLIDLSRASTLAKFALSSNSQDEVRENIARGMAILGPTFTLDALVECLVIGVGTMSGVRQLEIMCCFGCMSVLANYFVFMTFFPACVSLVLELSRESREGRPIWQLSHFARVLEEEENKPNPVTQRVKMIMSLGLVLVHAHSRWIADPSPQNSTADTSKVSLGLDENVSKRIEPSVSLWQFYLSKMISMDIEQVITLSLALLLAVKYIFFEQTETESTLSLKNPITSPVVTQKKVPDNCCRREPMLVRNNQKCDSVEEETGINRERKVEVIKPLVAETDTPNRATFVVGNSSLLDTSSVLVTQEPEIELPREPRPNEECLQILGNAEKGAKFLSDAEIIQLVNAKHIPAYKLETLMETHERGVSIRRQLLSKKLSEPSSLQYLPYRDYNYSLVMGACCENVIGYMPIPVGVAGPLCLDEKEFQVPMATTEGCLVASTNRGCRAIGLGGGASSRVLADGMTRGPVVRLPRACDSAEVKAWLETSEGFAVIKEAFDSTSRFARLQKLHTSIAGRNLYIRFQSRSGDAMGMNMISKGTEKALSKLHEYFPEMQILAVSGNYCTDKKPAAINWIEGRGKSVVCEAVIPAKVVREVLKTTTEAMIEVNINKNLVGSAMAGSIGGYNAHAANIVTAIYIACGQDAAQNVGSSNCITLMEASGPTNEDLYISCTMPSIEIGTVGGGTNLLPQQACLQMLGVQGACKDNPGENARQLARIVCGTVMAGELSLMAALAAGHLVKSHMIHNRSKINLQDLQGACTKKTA

[2] = Inhibition of cholesterol synthesis in rat myocyte; type: functional, cell-based; conditions: Ventricular myocyte
Hepatocyte = assay: Inhibition of cholesterol synthesis in rat hepatocyte; type: functional, cell-based
Mus musculus = assay: Inhibition of acute cholesterol synthesis in mouse at 1 mg/kg; type: functional; conditions: for inhibition in vivo at 1 mg/kg: read-out: Inhibition
[3] = Reduction in LDL cholesterol on cholestyramine-primed orally dosed hamster plasma after 7 days; type: functional; conditions: Cricetulus griseus, po, 168 h
Summary of the method: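 Cholestyramine-primed hamsters were dosed orally once daily for 7 days at 0.1, 0.5, 1, 5, 10 or 50 mg/kg (separate groups, n = 10 each). Animals were sacrificed 2 h after the final dose and plasma LDL measured. Results are mean ± SEM percent change from control, with ED50 derived from the dose–response.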

[4] = Reduction in LDL cholesterol on cholestyramine-primed hamster serum at 10 mg/kg, po after 7 days; type: functional; set-up: scale not given: the % may be the effect or the level left
Summary of the method: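 Cholestyramine-primed hamsters were dosed orally at 10 mg/kg once daily for 7 days. At the end of treatment, serum LDL-C was measured and percent reduction calculated against an untreated control group.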

IC50 [1] [nM]	IC50 [2] [nM]	Compound	IC50 (Hepatocyte) [nM]	inhibition in vivo at 1 mg/kg (Mus musculus) [%]	ED50 [3] [mg/kg]	Activity [4] [%]	inhibition (Mus musculus)
0.3	549	CC(C)n1c(CC[C@@H](O)C[C@@H](O)CC(=O)O)c(-c2ccc(F)cc2)c(-c2ccc(F)cc2)c1C(=O)Nc1cccc(C(=O)N(C)C)c1	0.2	20			
15	1930	CC(C)NC(=O)c1c(-c2ccccc2)c(-c2ccc(F)cc2)c(CC[C@@H](O)C[C@@H](O)CC(=O)O)n1C(C)C	1.6	73			
12	2270	CCNC(=O)c1c(-c2ccccc2)c(-c2ccc(F)cc2)c(CC[C@@H](O)C[C@@H](O)CC(=O)[O-])n1C(C)C.[Na+]	0.7	76	3	-24	
0.7	211	COCc1ccc(CNC(=O)c2c(-c3ccccc3)c(-c3ccc(F)cc3)c(CC[C@@H](O)C[C@@H](O)CC(=O)O)n2C(C)C)cc1	1.5				
1.2	6520	CC(C)n1c(CC[C@@H](O)C[C@@H](O)CC(=O)O)c(-c2ccc(F)cc2)c(-c2ccccc2)c1C(=O)NCc1ccc(C(=O)N(C)C)cc1	4.9	38			
0.6	3230	Cc1cc(CNC(=O)c2c(-c3ccccc3)c(-c3ccc(F)cc3)c(CC[C@@H](O)C[C@@H](O)CC(=O)O)n2C(C)C)nn1C	0.9	19			
1.4	1110	CC(C)n1c(CC[C@@H](O)C[C@@H](O)CC(=O)O)c(-c2ccc(F)cc2)c(-c2ccccc2)c1C(=O)Nc1ccc(C(=O)N(C)C)cc1	0.7	10			
0.8	472	CC(C)n1c(CC[C@@H](O)C[C@@H](O)CC(=O)O)c(-c2ccc(F)cc2)c(-c2ccccc2)c1C(=O)NCc1ccccn1	0.1	39			
2.2	7920	CC(C)n1c(CC[C@@H](O)C[C@@H](O)CC(=O)O)c(-c2ccc(F)cc2)c(-c2ccccc2)c1C(=O)NCc1ccc(C(=O)O)cc1	0.1	7			
6.6	50	COc1cccc(NC(=O)c2c(-c3ccc(F)cc3)c(-c3ccc(F)cc3)c(CC[C@@H](O)C[C@@H](O)CC(=O)O)n2C(C)C)c1	0.3	54			
8.8	5300	CNC(=O)c1c(-c2ccccc2)c(-c2ccc(F)cc2)c(CC[C@@H](O)C[C@@H](O)CC(=O)[O-])n1C(C)C.[Na+]	1.2	83		-12	
3.8	2780	CC(C)n1c(CC[C@@H](O)C[C@@H](O)CC(=O)[O-])c(-c2ccc(F)cc2)c(-c2ccccc2)c1C(=O)NC1CC1.[Na+]	2	70		-24	
0.3	684	CC(C)n1c(CC[C@@H](O)C[C@@H](O)CC(=O)O)c(-c2ccc(F)cc2)c(-c2ccccc2)c1C(=O)Nc1ccc(C(N)=O)cc1	0.1	45			
2.6	10400	Cc1cc(CNC(=O)c2c(-c3ccccc3)c(-c3ccc(F)cc3)c(CC[C@@H](O)C[C@@H](O)CC(=O)O)n2C(C)C)n[nH]1	0.5				
0.7	524	CC(C)n1c(CC[C@@H](O)C[C@@H](O)CC(=O)O)c(-c2ccc(F)cc2)c(-c2ccc(F)cc2)c1C(=O)Nc1cccc(O)c1	1.2	22			
0.4	626	CC(C)n1c(CC[C@@H](O)C[C@@H](O)CC(=O)O)c(-c2ccc(F)cc2)c(-c2ccccc2)c1C(=O)Nc1ccc(O)cc1	0.5	48			

IC50 [1] [nM]	IC50 [2] [nM]	Compound	IC50 (Hepatocyte) [nM]	inhibition in vivo at 1 mg/kg (Mus musculus) [%]	ED50 [3] [mg/kg]	Activity [4] [%]	inhibition (Mus musculus)
	150	CCC(C)(C)C(=O)O[C@H]1C[C@@H](C)C=C2C=C[C@H](C)[C@H](CC[C@@H]3C[C@@H](O)CC(=O)O3)[C@H]21 [SIMVASTATIN]	1.3				
0.8	44	CC(C)n1c(CC[C@@H](O)C[C@@H](O)CC(=O)O)c(-c2ccc(F)cc2)c(-c2ccccc2)c1C(=O)NCc1ccccc1	0.3	46			
1.8	229	CC(C)n1c(CC[C@@H](O)C[C@@H](O)CC(=O)O)c(-c2ccc(F)cc2)c(-c2ccccc2)c1C(=O)Nc1ccccc1	1	57			
	145	CC(C)n1c(CC[C@@H](O)C[C@@H](O)CC(=O)O)c(-c2ccc(F)cc2)c(-c2ccc(F)cc2)c1C(=O)Nc1ccccc1	0.4	75			
3.4	10400	Cc1cnc(CNC(=O)c2c(-c3ccccc3)c(-c3ccc(F)cc3)c(CC[C@@H](O)C[C@@H](O)CC(=O)O)n2C(C)C)[nH]1	0.5	11			
3.1	250	CC(C)c1nc(N(C)S(C)(=O)=O)nc(-c2ccc(F)cc2)c1/C=C/[C@@H](O)C[C@@H](O)CC(=O)O [ROSUVASTATIN]	0.27	82		-25	
1.8	130	COc1cccc(CNC(=O)c2c(-c3ccccc3)c(-c3ccc(F)cc3)c(CC[C@@H](O)C[C@@H](O)CC(=O)O)n2C(C)C)c1	0.1				
1.2	3100	CC(C)n1c(CC[C@@H](O)C[C@@H](O)CC(=O)O)c(-c2ccc(F)cc2)c(-c2ccccc2)c1C(=O)NCc1cccc(C(N)=O)c1	0.1	22			
0.3	12600	CC(C)n1c(CC[C@@H](O)C[C@@H](O)CC(=O)O)c(-c2ccc(F)cc2)c(-c2ccccc2)c1C(=O)Nc1ccc(C(=O)O)cc1	0.1				inactive
20	1580	CC(C)n1c(CC[C@@H](O)C[C@@H](O)CC(=O)O)c(-c2ccc(F)cc2)c(-c2ccccc2)c1C(=O)N(C)C	0.9	85			
1.5	1010	Cc1csc(CNC(=O)c2c(-c3ccccc3)c(-c3ccc(F)cc3)c(CC[C@@H](O)C[C@@H](O)CC(=O)O)n2C(C)C)n1	1.5	33			
0.2	650	CC(C)n1c(CC[C@@H](O)C[C@@H](O)CC(=O)O)c(-c2ccc(F)cc2)c(-c2ccccc2)c1C(=O)NCc1ccc(C#N)cc1	0.7	47			
0.8	310	COc1ccc(CNC(=O)c2c(-c3ccccc3)c(-c3ccc(F)cc3)c(CC[C@@H](O)C[C@@H](O)CC(=O)O)n2C(C)C)cc1	0.4	52			
2.9	1790	CC(C)n1c(CC[C@@H](O)C[C@@H](O)CC(=O)O)c(-c2ccc(F)cc2)c(-c2ccccc2)c1C(=O)Nc1ccc(S(N)(=O)=O)cc1	0.3	32			
3	2450	CC(C)n1c(CC[C@@H](O)C[C@@H](O)CC(=O)[O-])c(-c2ccc(F)cc2)c(-c2ccccc2)c1C(N)=O.[Na+]	0.6	85		-11	
